# Measured values: ChEMBL document CHEMBL1155689, “Evaluation of the total peroxyl radical-scavenging capacity of flavonoids: structure-activity relationships” (J Nat Prod, 2000)
# Columns and labels:
# [1] = Antioxidant scavenging activity against 2,2'-azobis-amidinopropane-induced peroxyl radicals assessed as total oxyradical scavenging capacity relative to Trolox; format: physicochemical
# How it was run: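 Uses the same ABAP/KMBA ethylene-GC assay: 39 °C, 0.1 mM KMBA, 10 mM ABAP, pH 7.4 phosphate, 60-min time course. TOSC comes from the areas under the kinetic curves, and rTOSC from the slope of TOSC against concentration. Comparative TOSC (cTOSC) expresses each rTOSC relative to the Trolox benchmark.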
# [2] = Antioxidant scavenging activity against 2,2'-azobis-amidinopropane-induced peroxyl radicals assessed as total oxyradical scavenging capacity; format: physicochemical; set-up: unit not given here
# How it was run: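 Peroxyl radicals from thermal homolysis of ABAP at 39 °C, with 0.1 mM KMBA and 10 mM ABAP (final) in 100 mM potassium phosphate, pH 7.4. Ethylene in the headspace was measured by GC at 12-min intervals over 60 min. TOSC = 100 − (∫sample/∫control area × 100). rTOSC is the slope of the TOSC vs concentration regression within the linear range.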
Activity [1],Activity [2],Compound
1.52,8.53,COc1cc(-c2cc(=O)c3c(O)c(O)c(OC)c(OC)c3o2)ccc1O
0.81,4.53,COc1cc(-c2cc(=O)c3c(O)c(OC)c(OC)c(OC)c3o2)ccc1O
0.28,1.55,COc1ccc(-c2oc3cc(OC)c(OC)c(O)c3c(=O)c2OC)cc1OC [ARTEMETIN]
5.15,28.96,C[C@@H]1O[C@@H](OC[C@H]2O[C@@H](Oc3c(-c4ccc(O)c(O)c4)oc4cc(O)cc(O)c4c3=O)[C@H](O)[C@@H](O)[C@@H]2O)[C@H](O)[C@H](O)[C@H]1O [RUTIN]
,5.62,Cc1c(C)c2c(c(C)c1O)CCC(C)(C(=O)O)O2 (stereo unspecified) [TROLOX]

Compound,Activity [1],Activity [2]
O=c1c(O)c(-c2ccc(O)c(O)c2)oc2cc(O)cc(O)c12 [QUERCETIN],7.17,40.32
